Here are results for 1 compound from ChEMBL document CHEMBL1914304 (J Med Chem, 2011).

A word on the IC50: it is the midpoint of a concentration-inhibition curve. A low value points to higher potency. Usually inhibition stands for the share of the control response that was lost under treatment.

Experiment [1] deals with Sulfonylurea receptor 2, Kir6.2 (Homo sapiens, UniProt O60706+Q14654). Put plainly: Inhibition of human kir6.2/SUR2A ion channel coexpressed in human HEK293 cells after 5 mins by patch clamp assay. It is filed as cell-based. The method, boiled down: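 Human KCNJ11 (Kir6.2) and SUR2A were co-expressed in HEK293 cells to give the ATP-sensitive current IKATP. The assay was run at room temperature by automated parallel patch clamp, with dose-response at 0.2, 0.6, 1.6 and 5 µM. Exposure was 5 min per concentration, with each concentration in two cells (n ≥ 2).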
Chain of Sulfonylurea receptor 2, Kir6.2 (Q14654 whole entry): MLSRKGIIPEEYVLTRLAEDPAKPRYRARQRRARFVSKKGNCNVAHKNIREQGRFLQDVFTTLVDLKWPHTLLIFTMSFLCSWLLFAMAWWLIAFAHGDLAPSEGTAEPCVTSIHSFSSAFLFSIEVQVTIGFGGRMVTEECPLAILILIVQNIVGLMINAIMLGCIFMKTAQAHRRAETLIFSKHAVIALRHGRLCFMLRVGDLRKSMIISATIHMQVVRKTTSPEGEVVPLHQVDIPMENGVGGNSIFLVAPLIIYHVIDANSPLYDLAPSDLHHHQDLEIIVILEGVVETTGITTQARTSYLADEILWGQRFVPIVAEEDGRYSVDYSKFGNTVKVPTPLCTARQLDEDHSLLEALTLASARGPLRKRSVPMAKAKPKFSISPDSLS
Chain of Sulfonylurea receptor 2, Kir6.2 (O60706 whole entry): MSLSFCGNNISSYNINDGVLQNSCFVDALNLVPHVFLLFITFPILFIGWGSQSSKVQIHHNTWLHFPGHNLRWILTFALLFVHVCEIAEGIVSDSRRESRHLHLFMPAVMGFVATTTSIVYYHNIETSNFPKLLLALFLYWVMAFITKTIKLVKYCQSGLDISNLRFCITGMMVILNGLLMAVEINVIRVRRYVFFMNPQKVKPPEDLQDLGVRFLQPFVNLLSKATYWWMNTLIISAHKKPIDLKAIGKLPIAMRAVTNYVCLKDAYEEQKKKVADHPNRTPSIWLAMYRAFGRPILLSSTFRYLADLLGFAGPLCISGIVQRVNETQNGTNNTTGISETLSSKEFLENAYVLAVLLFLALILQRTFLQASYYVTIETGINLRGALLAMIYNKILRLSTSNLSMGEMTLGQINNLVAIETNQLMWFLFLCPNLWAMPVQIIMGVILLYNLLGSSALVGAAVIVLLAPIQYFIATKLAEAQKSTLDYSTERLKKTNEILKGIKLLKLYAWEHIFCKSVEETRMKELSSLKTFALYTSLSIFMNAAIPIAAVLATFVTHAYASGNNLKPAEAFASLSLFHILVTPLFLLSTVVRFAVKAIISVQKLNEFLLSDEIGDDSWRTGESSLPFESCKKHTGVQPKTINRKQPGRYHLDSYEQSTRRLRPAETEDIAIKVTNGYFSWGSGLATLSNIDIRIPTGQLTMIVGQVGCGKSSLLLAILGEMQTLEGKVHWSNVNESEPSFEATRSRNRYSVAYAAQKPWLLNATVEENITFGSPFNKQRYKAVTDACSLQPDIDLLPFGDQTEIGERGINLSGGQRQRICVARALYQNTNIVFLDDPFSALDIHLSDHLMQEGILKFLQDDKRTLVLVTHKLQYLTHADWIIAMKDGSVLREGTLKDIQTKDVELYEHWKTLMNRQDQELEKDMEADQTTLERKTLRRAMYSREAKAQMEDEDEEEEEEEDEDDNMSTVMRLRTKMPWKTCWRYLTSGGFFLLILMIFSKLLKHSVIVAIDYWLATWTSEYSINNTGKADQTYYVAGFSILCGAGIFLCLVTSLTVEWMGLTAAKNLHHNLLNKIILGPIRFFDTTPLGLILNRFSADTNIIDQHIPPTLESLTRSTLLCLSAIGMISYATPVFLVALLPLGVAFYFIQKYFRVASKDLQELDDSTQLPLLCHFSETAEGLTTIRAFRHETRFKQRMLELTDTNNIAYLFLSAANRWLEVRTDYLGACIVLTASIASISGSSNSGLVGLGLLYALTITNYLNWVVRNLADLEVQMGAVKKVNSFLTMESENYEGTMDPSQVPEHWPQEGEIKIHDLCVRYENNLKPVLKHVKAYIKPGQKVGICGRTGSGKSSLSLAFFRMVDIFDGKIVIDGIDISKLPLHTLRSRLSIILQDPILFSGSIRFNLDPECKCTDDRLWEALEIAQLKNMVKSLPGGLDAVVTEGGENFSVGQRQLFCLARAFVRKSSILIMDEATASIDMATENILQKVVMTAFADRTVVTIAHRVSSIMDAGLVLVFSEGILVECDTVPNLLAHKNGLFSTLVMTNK
A general note: The patch-clamp technique gives a direct electrical read-out from membranes.

The target in experiment [2] is T1, Potassium/sodium hyperpolarization-activated cyclic nucleotide-gated channel 4 (Homo sapiens) (UniProt Q9Y3Q4).
T1 sequence (whole entry): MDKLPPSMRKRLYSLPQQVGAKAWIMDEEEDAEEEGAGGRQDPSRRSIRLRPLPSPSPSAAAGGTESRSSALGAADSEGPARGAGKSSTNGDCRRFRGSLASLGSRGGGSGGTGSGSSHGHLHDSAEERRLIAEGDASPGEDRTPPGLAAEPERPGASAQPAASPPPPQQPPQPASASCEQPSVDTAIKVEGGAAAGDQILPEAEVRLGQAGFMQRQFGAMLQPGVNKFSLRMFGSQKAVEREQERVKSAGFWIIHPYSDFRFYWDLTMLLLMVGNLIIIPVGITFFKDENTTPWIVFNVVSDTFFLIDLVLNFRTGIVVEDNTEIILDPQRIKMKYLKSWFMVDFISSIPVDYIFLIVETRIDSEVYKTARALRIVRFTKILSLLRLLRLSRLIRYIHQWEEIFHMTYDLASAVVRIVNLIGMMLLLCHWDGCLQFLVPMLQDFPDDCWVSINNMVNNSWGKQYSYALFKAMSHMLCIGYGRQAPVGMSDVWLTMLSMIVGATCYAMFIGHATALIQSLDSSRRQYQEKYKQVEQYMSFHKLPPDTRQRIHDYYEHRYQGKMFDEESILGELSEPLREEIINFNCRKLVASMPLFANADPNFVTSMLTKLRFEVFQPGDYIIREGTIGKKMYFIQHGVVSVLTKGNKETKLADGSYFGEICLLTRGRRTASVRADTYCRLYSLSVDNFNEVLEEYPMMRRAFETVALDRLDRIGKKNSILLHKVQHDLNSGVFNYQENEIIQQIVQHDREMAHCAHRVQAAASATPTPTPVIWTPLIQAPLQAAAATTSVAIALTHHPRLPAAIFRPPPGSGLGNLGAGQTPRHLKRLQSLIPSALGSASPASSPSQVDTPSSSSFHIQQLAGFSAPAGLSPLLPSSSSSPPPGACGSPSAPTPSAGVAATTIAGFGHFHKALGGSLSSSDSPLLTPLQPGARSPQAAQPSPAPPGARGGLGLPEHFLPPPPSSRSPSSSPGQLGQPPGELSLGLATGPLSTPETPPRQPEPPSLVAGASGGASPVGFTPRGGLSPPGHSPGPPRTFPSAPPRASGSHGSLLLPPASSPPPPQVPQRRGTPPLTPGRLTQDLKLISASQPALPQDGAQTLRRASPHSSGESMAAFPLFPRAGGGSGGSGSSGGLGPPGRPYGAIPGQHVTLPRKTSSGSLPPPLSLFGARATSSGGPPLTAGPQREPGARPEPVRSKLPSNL
As to the kind of experiment: Inhibition of HCN4 at 10 uM after 5 mins by patch clamp assay. The method, boiled down: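 Cardiac ion channel panel run by a contract lab on an automated parallel patch-clamp system at room temperature. Each of 12 cardiac channels was tested with 10 µM compound for 5 min exposure, in two cells per channel (n ≥ 2). Values are reported as mean % inhibition.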

In the case of `CCCNCC(O)COc1ccccc1C(=O)CCc1ccccc1` (racemic) [PROPAFENONE], the IC50 in experiment [1] is 2200 nM. The same compound registered an inhibition in experiment [2] of 54.6%.
